The record followed here is ChEMBL document CHEMBL1157373, “Dual targeting of DNA gyrase and topoisomerase IV: target interactions of heteroaryl isothiazolones in Staphylococcus aureus” (Antimicrob Agents Chemother, 2007).

The term MIC denotes the lowest concentration found to suppress growth. Higher therefore signals a less susceptible organism. As a reminder, the IC50 is the concentration needed to halve the response being measured.

≈ marks a conversion by molar mass, not a printed value.

The test system of assay [1] is Staphylococcus aureus. In words: Antibacterial activity against Staphylococcus aureus ACH-0206 isolate with gyrA Ser84Leu mutant after 24 hrs by broth microdilution method. In kind it is functional. In outline:
(§1)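 Broth microdilution per CLSI guidelines. MIC taken as the lowest concentration preventing visible growth at 24 h. Each MIC determined at least twice.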
For orientation: In broth dilution the organism is exposed to a series of concentrations in liquid medium.

Assay [2] concerns Staphylococcus aureus. In words: Antibacterial activity against Staphylococcus aureus ATCC 29213 after 24 hrs by broth microdilution method. The note with it: ATCC 29213, 24 h. In kind it is functional. Put shortly:
as §1

The test system of assay [3] is Staphylococcus aureus. In words: Antibacterial activity against Staphylococcus aureus BSA678 isolate with gyrA Ser84Leu, Ser85Pro and grlA Ser80Phe, Glu84Lys mutant after 24 hrs by broth microdilution method.
Assay [4] has as its system Staphylococcus aureus. In words: Antibacterial activity against Staphylococcus aureus ACH-0221 isolate with gyrA Ser84Leu mutant after 24 hrs by broth microdilution method. The class given is functional. In outline:
as §1

For assay [5], the system named is Staphylococcus aureus. In words: Antibacterial activity against Staphylococcus aureus ACH-0218 isolate with grlA Glu84Lys mutant after 24 hrs by broth microdilution method. In kind it is functional. In outline:
as §1

For assay [6], the system named is Staphylococcus aureus. In words: Antibacterial activity against Staphylococcus aureus ACH-0204 isolate with gyrA Ser84Leu mutant after 24 hrs by broth microdilution method. The class given is functional. Put shortly:
as §1

Assay [7] is described as follows: Inhibition of Staphylococcus aureus wild-type topoisomerase 4 decatenation activity assessed as unlinking of DNA microcircles from kinetoplast DNA. Put shortly: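 S. aureus topo IV reconstituted from His-purified recombinant GrlA and GrlB (E. coli BL21(DE3)pLysS expression), mixed 1:1 molar on ice 10 min. 0.1 μg catenated kDNA with 2 U enzyme, 30 min at 37°C in 1 mM ATP, 5 mM DTT, 5 mM MgCl2, 50 μg/ml BSA, 50 mM Tris-HCl pH 7.5, 250 mM potassium glutamate. Products on 1% agarose gel, ethidium-stained, quantitated; IC50 by nonlinear regression.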

Assay [8] is described as follows: Inhibition of Staphylococcus aureus […] topoisomerase 4 grlA S80F mutant decatenation activity assessed as unlinking of DNA microcircles from kinetoplast DNA. In outline: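 Recombinant S. aureus GrlA (Ser80Phe) and GrlB were mixed 1:1 molar on ice for 10 min. kDNA (0.1 μg) with 2 U enzyme, 30 min at 37°C, in 1 mM ATP, 5 mM MgCl2, 250 mM K-glutamate, 50 mM Tris pH 7.5. Reactions stopped with EDTA, run on 1% agarose-TBE and ethidium-stained, minicircles quantitated. IC50 by nonlinear regression.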

Assay [9] relates to Staphylococcus aureus. In words: Antibacterial activity against Staphylococcus aureus ACH-0216 isolate with grlA Ser80Phe mutant after 24 hrs by broth microdilution method. In kind it is functional. In outline:
as §1

In assay [10] the test system is Staphylococcus aureus. In words: Antibacterial activity against Staphylococcus aureus ACH-0203 isolate with gyrA Ser84Leu and grlA Ser80Phe, Ala116Val mutant after 24 hrs by broth microdilution method. In kind it is functional. In outline: as §1
Assay [11] has as its system Staphylococcus aureus. In words: Antibacterial activity against Staphylococcus aureus ACH-0201 isolate with gyrA Ser84Leu, Glu88Val and grlA Ser80Phe, Ala116Val mutant after 24 hrs by broth microdilution method. In kind it is functional.
For assay [12], the system named is Staphylococcus aureus. In words: Antibacterial activity against Staphylococcus aureus ACH-0210 isolate with gyrA Ser84Leu and grlA Ser80Phe mutant after 24 hrs by broth microdilution method. The class given is functional.
Assay [13] concerns Staphylococcus aureus. In words: Antibacterial activity against Staphylococcus aureus BSA643 isolate with gyrA Ser84Leu and grlA Ser80Tyr, Glu84Gly mutant after 24 hrs by broth microdilution method. In kind it is functional.
Assay [14] concerns Staphylococcus aureus. In words: Antibacterial activity against Staphylococcus aureus ACH-0231 isolate with gyrA Ser84Leu, Glu88Lys and grlA Ser80Tyr, Glu84Gly mutant after 24 hrs by broth microdilution method. In kind it is functional.
The test system of assay [15] is Staphylococcus aureus. In words: (§2) Antibacterial activity against Staphylococcus aureus ACH-0129 isolate with gyrA Ser84Leu, Glu88Val and grlA Ser80Phe, Ala116Val mutant after 24 hrs by broth microdilution method. The class given is functional.
The test system of assay [16] is Staphylococcus aureus. In words: Antibacterial activity against Staphylococcus aureus NY2746 isolate with gyrA Ser84Leu and grlA Ser80Phe mutant after 24 hrs by broth microdilution method. In kind it is functional.
For assay [17], the system named is Staphylococcus aureus. In words: Antibacterial activity against Staphylococcus aureus ACH-0141 isolate with gyrA Ser84Leu, Glu88Val and grlA Ser80Phe, Ala116Val mutant after 24 hrs by broth microdilution method. In kind it is functional.
Assay [18] deals with Staphylococcus aureus. In words: Antibacterial activity against Staphylococcus aureus ACH-0192 isolate with gyrA Ser84Leu and grlA Ser80Phe, Ala116Val mutant after 24 hrs by broth microdilution method. In kind it is functional.
Assay [19] has as its system Staphylococcus aureus. In words: Antibacterial activity against Staphylococcus aureus ATCC 700699 isolate with gyrA Ser84Leu, Glu409Lys and grlA Ser80Phe mutant after 24 hrs by broth microdilution method. The class given is functional. The settings on record: ATCC 700699, 24 h.
Assay [20] relates to Staphylococcus aureus. In words: Antibacterial activity against Staphylococcus aureus ACH-0186 isolate with gyrA Ser84Leu and grlA Ser80Phe, Ala116Val mutant after 24 hrs by broth microdilution method. The class given is functional.
Assay [21] relates to Staphylococcus aureus. In words: Antibacterial activity against Staphylococcus aureus ACH-0126 isolate with gyrA Ser84Leu and grlA Ser80Phe mutant after 24 hrs by broth microdilution method. In kind it is functional.
For assay [22], the system named is Staphylococcus aureus. The assay is described as §2. In kind it is functional. The source holds these as a separate data set.
Assay [23] concerns Staphylococcus aureus. In words: Antibacterial activity against Staphylococcus aureus ATCC 33591 isolate after 24 hrs by broth microdilution method. The settings on record: ATCC 33591, 24 h. The class given is functional. In outline: as §1

Take `O=C(O)c1cn(C2CC2)c2cc(N3CCNCC3)c(F)cc2c1=O` [CIPROFLOXACIN]: the MIC in the assay with Staphylococcus aureus [1] came to 0.5 mg/L (≈ 1.51 µM); with Staphylococcus aureus [2] it was 0.25 mg/L (≈ 0.754 µM); against Staphylococcus aureus [3] it was 128 mg/L (≈ 386 µM); against Staphylococcus aureus [4] it was 1 mg/L (≈ 3.02 µM); with Staphylococcus aureus [5], 2 mg/L (≈ 6.04 µM); in the assay on Staphylococcus aureus [6], 0.5 mg/L (≈ 1.51 µM). Further, the MIC in the assay on Staphylococcus aureus [9] was found to be 2 mg/L (≈ 6.04 µM); against Staphylococcus aureus [10] it was 128 mg/L (≈ 386 µM). Moreover, the IC50 in [7] is 3 µM; in assay [8], above 40 µM.

Regarding `COc1c(N2C[C@@H]3CCCN[C@@H]3C2)c(F)cc2c(=O)c(C(=O)O)cn(C3CC3)c12` [MOXIFLOXACIN], the MIC against Staphylococcus aureus [1] is 0.125 mg/L (≈ 0.311 µM); with Staphylococcus aureus [11] it was 16 mg/L (≈ 39.9 µM); with Staphylococcus aureus [12], 4 mg/L (≈ 9.96 µM); in the assay on Staphylococcus aureus [2] it was 0.06 mg/L (≈ 0.149 µM); in the assay on Staphylococcus aureus [3], above 64 mg/L; in the assay with Staphylococcus aureus [4], 0.5 mg/L (≈ 1.25 µM). Also, the MIC against Staphylococcus aureus [5] is 0.25 mg/L (≈ 0.623 µM); in the assay with Staphylococcus aureus [6] it was 0.125 mg/L (≈ 0.311 µM); against Staphylococcus aureus [13], 16 mg/L (≈ 39.9 µM); against Staphylococcus aureus [14], 32 mg/L (≈ 79.7 µM); against Staphylococcus aureus [15], 8 mg/L (≈ 19.9 µM); with Staphylococcus aureus [9], 0.25 mg/L (≈ 0.623 µM). In addition, the MIC in the assay on Staphylococcus aureus [16] came to 8 mg/L (≈ 19.9 µM); in the assay with Staphylococcus aureus [17], 16 mg/L (≈ 39.9 µM); with Staphylococcus aureus [18] it was 16 mg/L (≈ 39.9 µM); in the assay with Staphylococcus aureus [19], 4 mg/L (≈ 9.96 µM); in the assay on Staphylococcus aureus [10] it was 32 mg/L (≈ 79.7 µM); in the assay on Staphylococcus aureus [20], 16 mg/L (≈ 39.9 µM). In the assay on Staphylococcus aureus [21], this compound showed an MIC of 4 mg/L (≈ 9.96 µM). Besides, the IC50 in [7] was found to be 1 µM; in assay [8], 11.9 µM.

As for `Cc1cc(-c2cc3c(cc2F)c(=O)c2c(=O)[nH]sc2n3C2CC2)ccn1`, the MIC in the assay with Staphylococcus aureus [22] came to 4 mg/L (≈ 10.9 µM); in the assay with Staphylococcus aureus [1], 0.03 mg/L (≈ 0.0817 µM); with Staphylococcus aureus [11], 8 mg/L (≈ 21.8 µM); against Staphylococcus aureus [12], 0.5 mg/L (≈ 1.36 µM); with Staphylococcus aureus [2] it was 0.008 mg/L (≈ 0.0218 µM); with Staphylococcus aureus [3] it was 4 mg/L (≈ 10.9 µM). Besides, the MIC in the assay on Staphylococcus aureus [4] turned out to be 0.03 mg/L (≈ 0.0817 µM); in the assay on Staphylococcus aureus [5], 0.08 mg/L (≈ 0.218 µM); in the assay on Staphylococcus aureus [6], 0.03 mg/L (≈ 0.0817 µM); in the assay with Staphylococcus aureus [13], 0.25 mg/L (≈ 0.68 µM); in the assay with Staphylococcus aureus [14] it was 16 mg/L (≈ 43.5 µM); in the assay on Staphylococcus aureus [15] it was 4 mg/L (≈ 10.9 µM). Besides, the minimum inhibitory concentration (MIC) against Staphylococcus aureus [9] is 0.016 mg/L (≈ 0.0435 µM); in the assay on Staphylococcus aureus [16], 0.5 mg/L (≈ 1.36 µM); against Staphylococcus aureus [17], 16 mg/L (≈ 43.5 µM); against Staphylococcus aureus [18] it was 2 mg/L (≈ 5.44 µM); against Staphylococcus aureus [19], 0.25 mg/L (≈ 0.68 µM); against Staphylococcus aureus [23] it was 0.004 mg/L (≈ 0.0109 µM). Besides, the figures for the MIC with Staphylococcus aureus [10], in the assay on Staphylococcus aureus [20] and in the assay on Staphylococcus aureus [21] were 2 mg/L (≈ 5.44 µM), 0.5 mg/L (≈ 1.36 µM) and 0.5 mg/L (≈ 1.36 µM), respectively.

Turning to `CC[n+]1c(-c2ccccc2)c2cc(N)ccc2c2ccc(N)cc21.[Br-]` [HOMIDIUM BROMIDE], the MIC in the assay on Staphylococcus aureus [1] was found to be 4 mg/L; in the assay with Staphylococcus aureus [11], 2 mg/L; against Staphylococcus aureus [12] it was 2 mg/L; with Staphylococcus aureus [2] it was 4 mg/L; in the assay on Staphylococcus aureus [3], 4 mg/L; in the assay on Staphylococcus aureus [4], 16 mg/L. In addition, the MIC stood at 16 mg/L against Staphylococcus aureus [5]; 4 mg/L against Staphylococcus aureus [6]; 16 mg/L with Staphylococcus aureus [13]; 16 mg/L in the assay on Staphylococcus aureus [14]; 4 mg/L in the assay with Staphylococcus aureus [15]; 4 mg/L in the assay with Staphylococcus aureus [9]. Also, the MIC against Staphylococcus aureus [16] is 16 mg/L; against Staphylococcus aureus [17] it was 4 mg/L; in the assay on Staphylococcus aureus [18], 2 mg/L; with Staphylococcus aureus [19] it was above 64 mg/L; against Staphylococcus aureus [23] it was 16 mg/L; against Staphylococcus aureus [10], 32 mg/L. In addition, the MIC against Staphylococcus aureus [20] was 1 mg/L; with Staphylococcus aureus [21], 4 mg/L.
